Inconclusive results are not listed.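 How the source made its calls, unless noted: active means viability increase at or above a cutoff of the median across tested compounds plus 3 SD (cut at about 8.5% in these data, passing the limit was not always enough); inconclusive means some gains above the cutoff, reason not given; inactive means the rest.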
Legend:
[1] = S. cerevisiae growth inhibition in permissive medium (OD615), pilot counter-assay for S. cerevisiae lifespan shortening project, permissive growth control (AID 705;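 active means growth inhibition above 25% in both replicates, a cutoff set 3 SD above the mean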); details: OD615, 24 h, at 10 µM, stronger effect = higher value
Procedure, shortened: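 System: engineered DeaD yeast; Medium: permissive raffinose/galactose medium; Compound dosing: 10 µM single dose, 0.25% DMSO; Incubation: 4 h cell pre-growth, 24 h exposure at 30 °C; Technique: OD at 615 nm; Evaluation: growth inhibition from lowered OD615 after 24 h.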

[2] = S. cerevisiae growth inhibition in restrictive medium, OD615, pilot screen, restrictive growth control, yeast lifespan reduction project (AID 706;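 active means growth inhibition above a set limit, 3 SD over mean compound inhibition, in both replicates, cut at about 43% in these data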;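 further: modified DeaD lifespan yeast strain shifted to restrictive glucose medium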); details: OD615, 48 h, at 10 µM, stronger effect = higher value
Procedure, shortened: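 Material: modified S. cerevisiae; buffer or medium: CSMM-D glucose medium; doses: one concentration, 10 µM final, 0.25% DMSO; incubation: 48 h compound exposure at 30 °C; detection: optical density at 615 nm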

[3] = doxorubicin toxicity protection in MRP-1 cells – H69AR cells, CellTiter-Glo, duplicate, MRP-1 activator project, pilot screen (AID 807); details: H69AR viability with doxorubicin, CellTiter-Glo luminescence; at 10 µM; stronger effect = higher value;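 further: compound pretreatment 18-22 h then 72 h combined with doxorubicin; 0% = doxorubicin alone and 100% = vehicle without doxorubicin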
[4] = viability of HCT116 without oncogenic beta-catenin – human colon tumor cells, pilot screen (AID 823;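 active means cell viability at or below a set limit in both duplicate runs, the limit being the all-compound median minus 4 SD, cut at about 23% in these data, passing the limit was not always enough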;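 further: 0% = wells killed by 20 µM Hyamine and 100% = untreated DMSO cell wells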); details: HCT116 beta-catenin knockout viability, CellTiter-Glo, 60 h; at 10 µM; stronger effect = lower value
[5] = viability of PTEN-null HCT116 cells – cell-based, HCT116 clonal line, CellTiter-Glo, pilot screen (AID 824;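 active means viability at or below 27.92% in each of two runs, the all-compound median minus 4 SD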;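 further: 0% = 20 µM Hyamine control and 100% = vehicle cell control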); details: HCT116 PTEN-deleted viability, 60 h, at 10 µM, stronger effect = lower value
[6] = RAM pathway blockade in budding yeast – dse1pr::URA3 reporter, 5-FOA selection, pilot screen (AID 869;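 active means inhibition over a set limit, the all-compound mean plus 3 SD, in both replicate runs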;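 further: 0% = DMSO wells with no growth and 100% = 10 µM 1-NA-PP1 with full growth; RAM network block rescues cells from 5-FOA so hits raise OD615 growth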); details: S. cerevisiae dse1pr::URA3 5-FOA growth, OD615, 2 d; at 10 µM; stronger effect = higher value; strain carries analog-sensitive mutant Cbk1 kinase
[7] = RAM signaling pathway blockade in yeast – S. cerevisiae, Pdr1DBD-CYC8 efflux-inhibited sensitized strain, primary screen (AID 1298;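 active means RAM network inhibition above 8.4% in each of two replicates, 3 SD over the compound average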;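 further: 0% = DMSO untreated cells without growth and 100% = 10 µM 1-NA-PP1 full growth; higher means more yeast growth rescued from 5-FOA killing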); details: S. cerevisiae cbk1-as DSE1-URA3 strain, 5-FOA growth OD615, 2 d; at 50 µM; stronger effect = higher value

COC(=O)c1ccc(NC(=O)CNC(=O)C2CCCCC2)cc1
inactive: growth inhibition [1] -0.115% | growth inhibition [2] -0.73% | viability increase [3] -0.57% | viability [4] 98.4% | viability [5] 88.1% | inhibition [6] 0.625% | RAM network inhibition [7] 1.94%

N#CC1=C(N)SC(N)=C(C#N)C1C1CC=CCC1 (stereo not drawn)
inactive: growth inhibition [1] -18.9% | growth inhibition [2] -10.4% | viability increase [3] -0.79% | viability [4] 108% | viability [5] 97.5% | inhibition [6] 2.11% | RAM network inhibition [7] 0.74%

CCOC(=O)C1CCCN(Cc2nc(N)nc(Nc3ccccc3OC)n2)C1 (stereo not drawn)
inactive: growth inhibition [1] -0.44% | growth inhibition [2] -2.06% | viability increase [3] -3.66% | viability [4] 88.8% | viability [5] 83.4% | inhibition [6] 0.15% | RAM network inhibition [7] 0.43%

Brc1ccc(-c2noc(COc3ccc4c(c3)CCC4)n2)o1
inactive: growth inhibition [1] -10.2% | growth inhibition [2] -11.6% | viability increase [3] 2.86% | viability [4] 95.8% | viability [5] 105% | inhibition [6] 1.22% | RAM network inhibition [7] 4.46%

Cc1cc(=O)[nH]c(SCc2cc(=O)n3nc(C)sc3n2)n1
inactive: growth inhibition [1] 4.53% | growth inhibition [2] -7.55% | viability increase [3] -1% | viability [4] 104% | viability [5] 96.5% | inhibition [6] 1.32% | RAM network inhibition [7] 5.96%

COc1ccc(C)cc1NC(=O)CN(c1ccccc1F)S(C)(=O)=O
inactive: growth inhibition [1] -8.48% | growth inhibition [2] -0.695% | viability increase [3] -1.51% | viability [4] 94.6% | viability [5] 103% | inhibition [6] -0.63% | RAM network inhibition [7] 0.32%

C=CCSc1nnc(-c2cc(Br)ccc2N)c(=O)[nH]1
inactive: growth inhibition [1] -14.6% | growth inhibition [2] -18% | viability increase [3] 0.99% | viability [4] 102% | viability [5] 96.5% | inhibition [6] 0.7% | RAM network inhibition [7] 2.42%

Cc1cc(=O)[nH]c(Cc2ccc(OC(C)C)cc2)n1
inactive: growth inhibition [1] -6.43% | growth inhibition [2] -15.4% | viability increase [3] -1.17% | viability [4] 98.4% | viability [5] 93.2% | inhibition [6] 1.98% | RAM network inhibition [7] 5.82%

CCOC(=O)C1CCCCN1C(=O)CCc1c(C)nc2cc(-c3ccccc3)nn2c1C (stereo not drawn)
inactive: growth inhibition [1] 4.13% | growth inhibition [2] -4.46% | viability increase [3] 1.11% | viability [4] 52.9% | viability [5] 78% | inhibition [6] 1.38% | RAM network inhibition [7] -2.1%

CCC(=O)Nc1nc2ccc3nc(C)sc3c2s1
inactive: growth inhibition [1] -5.17% | growth inhibition [2] 32.5% | viability increase [3] -4.98% | viability [4] 75.3% | viability [5] 81.1% | inhibition [6] 0.415% | RAM network inhibition [7] 2.94%

CCOC(=O)C1CCCN(C(=O)CN(c2ccc(OC)cc2)S(=O)(=O)c2c(C)noc2C)C1 (stereo not drawn)
inactive: growth inhibition [1] -7.31% | growth inhibition [2] -7.06% | viability increase [3] -2.84% | viability [4] 102% | viability [5] 93.8% | inhibition [6] 1.58% | RAM network inhibition [7] 1.13%

COc1ccc(CCNC(=O)c2c(-c3ccccc3)noc2C)cc1OC
inactive: growth inhibition [1] 3.07% | growth inhibition [2] -2.27% | viability increase [3] 0.19% | viability [4] 102% | viability [5] 101% | inhibition [6] 2.2% | RAM network inhibition [7] 0.43%

O=C(CCCCCn1c(=O)[nH]c2ccsc2c1=O)N1CCN(C2CCCCC2)CC1
inactive: growth inhibition [1] -5.63% | growth inhibition [2] -0.345% | viability increase [3] -1.81% | viability [4] 95.3% | viability [5] 92.3% | inhibition [6] 1.38% | RAM network inhibition [7] 3%

CC(=O)Nc1ccc(NC(=O)CCC(=O)NCCO)cc1
inactive: growth inhibition [1] -10.7% | growth inhibition [2] -16.7% | viability increase [3] -0.28% | viability [4] 90.8% | viability [5] 92.8% | inhibition [6] 0.825% | RAM network inhibition [7] 5.19%

CCc1ccccc1NC1c2ccccc2C(=O)N1Cc1ccco1 (stereo not drawn)
inactive: growth inhibition [1] -4.26% | growth inhibition [2] 12.8% | viability increase [3] -4.71% | viability [4] 97.1% | viability [5] 84.8% | inhibition [6] 2.31% | RAM network inhibition [7] 3.95%

CCC(=O)N/C(=N/c1nc(C)cc(C)n1)Nc1cccc(OC)c1
inactive: growth inhibition [1] -5.62% | growth inhibition [2] -19.7% | viability increase [3] -4.53% | viability [4] 41.1% | viability [5] 36.4% | inhibition [6] 2.23% | RAM network inhibition [7] 3.66%

COc1ccc(-n2c(Cc3cc(=O)[nH]c(=O)[nH]3)nnc2SCC(=O)N2CCCC2)cc1
inactive: growth inhibition [1] -4.92% | growth inhibition [2] -0.375% | viability increase [3] 0.36% | viability [4] 101% | viability [5] 97.9% | inhibition [6] 0.805% | RAM network inhibition [7] 0.42%

Cc1cccc(CSc2nnc(Cn3c(=O)sc4ccccc43)n2C)c1
inactive: growth inhibition [1] -2.34% | growth inhibition [2] 1.82% | viability increase [3] -1.45% | viability [4] 86.4% | viability [5] 87.3% | inhibition [6] -0.065% | RAM network inhibition [7] 4.9%

CCCN1CCN(CCCNC(=O)c2cc3c(=O)n(C)c4ccccc4c3n2C)CC1
inactive: growth inhibition [1] -5.02% | growth inhibition [2] 0.66% | viability increase [3] -7.07% | viability [4] 64.1% | viability [5] 65.3% | inhibition [6] 0.68% | RAM network inhibition [7] 1.89%

C=CCOn1c(=O)c(C)[n+]([O-])c2ccccc21
inactive: growth inhibition [1] -11.6% | growth inhibition [2] -14.3% | viability increase [3] -0.5% | viability [4] 105% | viability [5] 98.2% | inhibition [6] -0.085% | RAM network inhibition [7] 5.63%

CCNCCNC(=O)c1c(O)c2cccc3c2n(c1=O)CCC3
inactive: growth inhibition [1] -22.8% | growth inhibition [2] -19% | viability increase [3] -3.02% | viability [4] 82.6% | viability [5] 93.7% | inhibition [6] 0.7% | RAM network inhibition [7] 0.57%

COC(=O)c1cc(=O)nc2scc(C)n12
inactive: growth inhibition [1] -13% | growth inhibition [2] -18.9% | viability increase [3] -0.3% | viability [4] 103% | viability [5] 99.5% | inhibition [6] 0.885% | RAM network inhibition [7] 4.74%

COc1ccccc1N1CCN(C(=O)c2ccc(Br)s2)CC1
inactive: growth inhibition [1] -10.4% | growth inhibition [2] -6.29% | viability increase [3] -1.58% | viability [4] 87% | viability [5] 91.1% | inhibition [6] 1.69% | RAM network inhibition [7] 6.83%

CCN(CC(=O)NCc1ccc(F)cc1)C(=O)C1CCN(C(=O)Nc2ccccc2)CC1
inactive: growth inhibition [1] -2.92% | growth inhibition [2] -6.36% | viability increase [3] -0.13% | viability [4] 96.2% | viability [5] 98.6% | inhibition [6] 1.25% | RAM network inhibition [7] 0.37%

Reference: PubChem BioAssay
